ChEMBL document CHEMBL1135521 (J Med Chem, 2002)

How the values were obtained:
[1] = Concentration required to cause 50% death of uninfected MT-4 cells.; assay type: ADME, cell-based, MT4; conditions: human
[2] = molecular target: Human immunodeficiency virus type 1 protease (Human immunodeficiency virus 1, UniProt Q72874); assay: Concentration required to inhibit HIV-1 protease cleavage by 50%.
MT4 = assay: Concentration required to inhibit syncytia formation by 50% on MT-4 cells.; assay type: functional, cell-based; conditions: Homo sapiens
Method in brief: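 HIV-infected MT4 cell cultures were scored by observing the virus's fusogenic effect, that is, syncytium formation. EC50 is the concentration that halves syncytium formation, and compounds were tested up to 50 µM.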

[3] = Selectivity index, expressed as the ratio of CC50 and EC50; conditions: read-out: SI
Method in brief: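 Ratio of CC50 to EC50 in HIV-infected MT4 cell cultures. The antiviral EC50 comes from inhibition of virus-induced syncytium formation (the fusogenic effect), scored by observing the cultures.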

| Compound | CC50 [1] | IC50 [2] | EC50 (MT4) | selectivity ratio [3] |
| --- | --- | --- | --- | --- |
| CC(C)CN(C[C@H](O)[C@H](NC(=O)O[C@@H]1CCOC1)Sc1ccccc1)S(=O)(=O)c1ccc(N)cc1 | > 50 µM | 11.6 µM | > 50 µM | – |
| CC(C)CN(C[C@@H](O)[C@@H](NC(=O)O[C@@H]1CCOC1)Sc1ccccc1)S(=O)(=O)c1ccc(N)cc1 | > 50 µM | 16.7 µM | > 50 µM | – |
| CC(C)CN(C[C@@H](O)[C@H](NC(=O)O[C@@H]1CCOC1)Sc1ccccc1)S(=O)(=O)c1ccc(N)cc1 | > 50 µM | 1.4 µM | > 50 µM | – |
| CC(C)CN(C[C@H](O)[C@@H](NC(=O)O[C@@H]1CCOC1)Sc1ccccc1)S(=O)(=O)c1ccc(N)cc1 | > 50 µM | 12.5 µM | > 50 µM | – |
| CC(C)CN(C[C@@H](O)[C@H](Cc1ccccc1)NC(=O)O[C@H]1CCOC1)S(=O)(=O)c1ccc(N)cc1 | > 50 µM | – | 0.01 µM | – |
| CC(C)CN(CC(O)C(NC(=O)O[C@H]1CCOC1)Sc1ccccc1)S(=O)(=O)c1ccc(N)cc1 (some centres not stated) | > 50 µM | – | 50 µM | > 1 |
